Results on one molecule are retold here after ChEMBL document CHEMBL4184319, “Fluorescent-Labeled Selective Adenosine A2B Receptor Antagonist Enables Competition Binding Assay by Flow Cytometry” (J Med Chem, 2018).

Activity calls are given as the source filed them. The calls are words filed in the database; no cut-off is given here.

For test [1], the target named is Adenosine receptor A2a (Homo sapiens, UniProt P29274). The experiment in a line: Displacement of [3H]MSX-2 from recombinant human adenosine A2A receptor expressed in HEK cell membranes after 30 mins by liquid scintillation counting method. In short, it runs like this:
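[³H]MSX-2 (1 nM) used with rat striatal or human A2A-HEK membranes, 30 min at rt. Membranes pre-incubated 10-15 min with ADA 0.12 IU/mL. Nonspecific binding defined with 10 µM CGS15943. DMSO 2.5 % final. GF/B filtration, then scintillation counting. Curves used 6-7 concentrations over 3 log units. At least three experiments, in duplicate (human) or triplicate (rat).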

Test [2] deals with T1, Adenosine receptor A2b (Mus musculus, UniProt Q60614).
T1 sequence (Q60614 whole entry): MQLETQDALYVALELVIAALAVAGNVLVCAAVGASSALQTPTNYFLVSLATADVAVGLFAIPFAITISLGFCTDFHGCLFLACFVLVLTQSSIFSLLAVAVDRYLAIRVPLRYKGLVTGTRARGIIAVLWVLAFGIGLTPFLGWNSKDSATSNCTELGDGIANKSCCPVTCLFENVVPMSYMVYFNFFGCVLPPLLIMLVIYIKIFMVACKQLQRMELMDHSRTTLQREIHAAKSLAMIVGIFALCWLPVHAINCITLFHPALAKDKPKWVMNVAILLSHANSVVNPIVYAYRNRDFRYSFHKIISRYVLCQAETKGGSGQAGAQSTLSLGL
In words: Displacement of [3H]PSB-603 from recombinant mouse adenosine A2B receptor expressed in CHO cell membranes after 75 mins by liquid scintillation counting method. An outline of the steps: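 [³H]PSB-603 (0.3 nM) used with CHO membranes expressing human, mouse or rat A2BAR, 75 min at rt. Membranes pre-incubated 10-15 min with ADA 0.12 IU/mL. Nonspecific binding defined with 10 µM DPCPX. DMSO 2.5 % final. Filtration on GF/B with ice-cold 50 mM Tris-HCl pH 7.4 containing 0.1 % BSA, then scintillation counting. Curves used 6-7 concentrations over 3 log units. At least three experiments.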

Test [3] has as its target T2, Adenosine receptor A3 (Homo sapiens, UniProt P0DMS8).
T2 sequence (P0DMS8 whole entry): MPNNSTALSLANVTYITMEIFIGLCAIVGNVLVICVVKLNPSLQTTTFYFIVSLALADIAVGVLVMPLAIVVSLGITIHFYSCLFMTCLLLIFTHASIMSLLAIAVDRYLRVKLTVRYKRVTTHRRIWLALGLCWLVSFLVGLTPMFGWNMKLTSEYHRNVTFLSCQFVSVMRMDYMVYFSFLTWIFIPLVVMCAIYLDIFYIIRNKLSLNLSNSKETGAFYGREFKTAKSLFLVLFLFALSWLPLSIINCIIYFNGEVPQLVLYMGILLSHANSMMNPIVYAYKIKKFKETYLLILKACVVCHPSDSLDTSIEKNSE
The experiment in a line: Displacement of [3H]PSB-11 from recombinant human adenosine A3 receptor expressed in CHO cell membranes after 45 mins by liquid scintillation counting method. In short, it runs like this:
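Human A3-CHO membranes incubated with [³H]PSB-11 (1 nM) for 45 min at rt, after 10-15 min pre-incubation with ADA 0.12 IU/mL. Nonspecific binding defined with 100 µM R-PIA. DMSO 2.5 % final. GF/B filtration, then scintillation counting. Curves used 6-7 concentrations over 3 log units. At least three experiments in duplicate.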

A short description of test [4]: Selectivity ratio of Ki for adenosine A2A receptor in rat brain striatal membranes to Ki for recombinant human adenosine A2B receptor expressed in CHO cell membranes. Type of test: cell-based.
The nature of test [5]: Selectivity ratio of Ki for adenosine A2A receptor in rat brain striatal membranes to Ki for recombinant mouse adenosine A2B receptor expressed in CHO cell membranes. Type of test: cell-based.
The nature of test [6]: Selectivity ratio of Ki for recombinant human adenosine A2A receptor expressed in HEK cell membranes to Ki for recombinant rat adenosine A2B receptor expressed in CHO cell membranes. Type of test: cell-based.
Test [7] is filed under the species Rattus norvegicus. In words: Selectivity ratio of Ki for adenosine A2A receptor in rat brain striatal membranes to Ki for recombinant rat adenosine A2B receptor expressed in CHO cell membranes. Type of test: cell-based.
Test [8] is filed under the species Homo sapiens. In words: Selectivity ratio of Ki for recombinant human adenosine A3 receptor expressed in CHO cell membranes to Ki for recombinant human adenosine A2B receptor expressed in CHO cell membranes. Type of test: cell-based.
Test [9] is filed under the species Homo sapiens. In words: Selectivity ratio of Ki for recombinant human adenosine A1 receptor expressed in CHO cell membranes to Ki for recombinant human adenosine A2B receptor expressed in CHO cell membranes. Type of test: cell-based.
Test [10] can be described thus: Selectivity ratio of Ki for recombinant human adenosine A1 receptor expressed in CHO cell membranes to Ki for recombinant mouse adenosine A2B receptor expressed in CHO cell membranes. Type of test: cell-based.
The nature of test [11]: Selectivity ratio of Ki for recombinant human adenosine A3 receptor expressed in CHO cell membranes to Ki for recombinant rat adenosine A2B receptor expressed in CHO cell membranes. Type of test: cell-based.
The target in test [12] is T3, Adenosine receptor A2b (Homo sapiens, UniProt P29275).
T3 sequence (P29275 whole entry): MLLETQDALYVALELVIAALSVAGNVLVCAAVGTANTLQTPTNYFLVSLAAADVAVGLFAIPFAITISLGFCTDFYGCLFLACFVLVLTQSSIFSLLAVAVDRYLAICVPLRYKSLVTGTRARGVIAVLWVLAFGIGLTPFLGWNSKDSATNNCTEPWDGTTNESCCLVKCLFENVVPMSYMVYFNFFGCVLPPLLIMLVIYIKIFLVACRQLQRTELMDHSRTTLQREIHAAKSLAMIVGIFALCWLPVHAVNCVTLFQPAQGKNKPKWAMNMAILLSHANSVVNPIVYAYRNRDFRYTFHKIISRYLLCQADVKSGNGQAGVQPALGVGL
In words: Antagonist activity at recombinant human adenosine A2B receptor expressed in CHO cell membranes assessed as inhibition of NECA-induced cAMP accumulation preincubated for 1 hr followed by NECA induction measured after 5 mins in presence of [3H]cAMP and bovine cAMP-binding protein by liquid scintillation counting method. Type of test: functional. In short, it runs like this:
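CHO cells stably expressing human A2BAR, pre-incubated with antagonist dilutions for 1 h at 37°C, then stimulated with NECA (10 µM final) for 5 min at 37°C. Reaction stopped with hot (90 °C) lysis solution (4 mM EDTA, 0.01 % Triton X100). cAMP quantified by radioactive competition with [³H]cAMP and bovine adrenal cAMP-binding protein. Response expressed as % of NECA response without antagonist. Means ± SEM, three independent experiments in duplicate.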

The target in test [13] is T4, Adenosine receptor A2b (Homo sapiens) (UniProt P29275).
T4 sequence (whole entry): T3 sequence (P29275 whole entry)
In words: Binding affinity to recombinant human adenosine A2B receptor expressed in CHO cell membranes at 100 nM after 15 mins by confocal microscopic method. Type of test: cell-based. An outline of the steps: (§1)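 Live CHO cells stably expressing human A2BAR (or wild-type CHO as control) grown on chambered coverslips to about 80 % confluency. Incubated with fluorescent ligand (100 nM) for 15 min at 37°C, alone or after 30 min pre-incubation with PSB-603 (100 nM) or DPCPX (1 µM). Confocal laser scanning imaging with identical settings across conditions. Three similar experiments.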

In test [14] the target is T4, Adenosine receptor A2b (Homo sapiens). The experiment in a line: Binding affinity to recombinant human adenosine A2B receptor expressed in CHO cell membranes at 100 nM after 15 mins in presence of DPCPX by confocal microscopic method. Type of test: cell-based. In short, it runs like this: as §1

Sequence of Adenosine receptor A2a (P29274 whole entry): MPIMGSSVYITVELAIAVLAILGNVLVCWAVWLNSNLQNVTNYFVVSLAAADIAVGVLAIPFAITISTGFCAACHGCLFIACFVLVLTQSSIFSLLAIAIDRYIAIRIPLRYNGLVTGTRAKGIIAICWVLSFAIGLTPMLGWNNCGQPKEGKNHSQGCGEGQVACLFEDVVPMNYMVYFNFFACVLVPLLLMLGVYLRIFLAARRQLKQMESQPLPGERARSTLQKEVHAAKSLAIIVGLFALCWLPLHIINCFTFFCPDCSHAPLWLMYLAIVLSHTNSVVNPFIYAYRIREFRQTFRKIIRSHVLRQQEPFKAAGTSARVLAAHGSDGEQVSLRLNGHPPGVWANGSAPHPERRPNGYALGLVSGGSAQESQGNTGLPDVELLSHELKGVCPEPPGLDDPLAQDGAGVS

Regarding `CCCn1c(=O)[nH]c2nc(-c3ccc(OCC(=O)NCCC4=C5C(C)=CC(C)=[N+]5[B-](F)(F)n5c(C)cc(C)c54)cc3)[nH]c2c1=O`, the results for the Ki in test [1], in test [2] and in test [3] were more than 10000 nM, 1.32 nM and more than 10000 nM, respectively. For the same molecule, the Ratio Ki was more than 150 in test [4]; more than 150 in test [5]; more than 1000 in test [6]; more than 150 in test [7]; more than 1000 in test [8]; more than 1000 in [9]. Moreover, the Ratio Ki in test [10] and in [11] was more than 1000 throughout. Besides, the IC50 in test [12] turned out to be 262 nM. Moreover, the outcome in test [13] was Active. In addition, in test [14], the result was inactive.
